In article PMC8800389 (Neuron, 2020):
Each block holds one molecule with its values, some of them ahead of it.

Key:
[1] = cis/trans conformation of the PRP17 Gly94-Pro95 bond by 1H-13C HSQC; assay type: physicochemical; conditions: 500 μM peptide in PBS (pH 7.4), 5 % v/v D2O, 750 MHz
PPIL1 = target: T1, PPIL1 (Homo sapiens, UniProt Q9Y3C6); assay type: biochemical; conditions: catalytic concentrations of PPIL1 WT, 25 mM sodium phosphate, 100 mM NaCl, 1 mM dithiothreitol, 5% D2O, pH 7.0, 950 MHz; Figure S6I
T1 sequence (Q9Y3C6 1-166): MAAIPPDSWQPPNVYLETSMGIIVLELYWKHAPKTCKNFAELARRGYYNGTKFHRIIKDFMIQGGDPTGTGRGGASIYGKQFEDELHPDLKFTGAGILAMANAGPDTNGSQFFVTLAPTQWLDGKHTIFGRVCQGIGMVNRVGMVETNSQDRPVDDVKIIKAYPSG
How it was run: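 Substrate: uniformly 15N-labeled PRP17 peptide (residues 84–101), made as a His-SUMO fusion in BL21(DE3) in 15N minimal medium. Induction was 1 mM IPTG, 37 °C, 8 h. Ni-NTA, SUMO protease cleavage (30 °C, 6 h) and C18 reverse-phase HPLC followed, then lyophilisation. ZZ mixing times 120 (×2), 150, 200, 250 (×2), 350, 450, 600 and 750 ms on a TXO cryoprobe.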

[2] = target: T2, PPIL1 p.T107A, purified recombinant (human, UniProt Q9Y3C6 1-166, p.T107A); test: SPR
T2 sequence (looked up): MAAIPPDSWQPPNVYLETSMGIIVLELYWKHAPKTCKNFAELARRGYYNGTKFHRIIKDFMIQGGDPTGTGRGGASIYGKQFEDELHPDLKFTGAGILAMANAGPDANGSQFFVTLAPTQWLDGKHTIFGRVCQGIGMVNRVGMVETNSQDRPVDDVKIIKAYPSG

Molecule: Ac-FAPEFGPENPFRT-NH2
Gly94-Pro95 bond conformation [1]: present in both cis and trans conformations

proline isomerization by PPIL1 WT (ZZ exchange) (PPIL1): This was also confirmed
Molecule: TYETMFAPEFGPENPFRT

binding result [2]: binds
B1: N-terminal GST tagged SKIP 59–129 (domain or fragment, UniProt Q13573 59-129, looked up)
chain: GDGGAFPEIHVAQYPLDMGRKKKMSNALAIQVDSEGKIKYDAIARQGQSKDKVIYSKYTDLVPKEVMNADD
